Source: PubChem BioAssay
rRNA inh HTS: inhibits bacterial ribosomal RNA function over humanized ribosomes; hit rate 1.6% among 350,000; GFP signal change (wild-type ribosome), % (concentration not given with the values); E. coli WT GFP vs humanized-ribosome RFP mutants, fluorescence, 24 h; stronger effect = lower value; DMSO median 0, no signal -100;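 active = significant combined selectivity score with lowered wild-type GFP, culture density cut under 30%, mutant RFP and density less affected; inactive = any of these conditions unmet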
RAD54 inh: inhibitors of human RAD54 branch migration | RAD54 Holliday junction branch migration, FAM/BHQ fluorescence | inhibition, % at 10.4 µM | hit rate 0.14% among 360,000;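 active = mean normalized replicate activity at least 40 and at least half of replicates scoring 40 or more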;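 note: inhibitors cause a drop in the FAM fluorescence signal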
Target sequence (Q92698 whole entry, looked up): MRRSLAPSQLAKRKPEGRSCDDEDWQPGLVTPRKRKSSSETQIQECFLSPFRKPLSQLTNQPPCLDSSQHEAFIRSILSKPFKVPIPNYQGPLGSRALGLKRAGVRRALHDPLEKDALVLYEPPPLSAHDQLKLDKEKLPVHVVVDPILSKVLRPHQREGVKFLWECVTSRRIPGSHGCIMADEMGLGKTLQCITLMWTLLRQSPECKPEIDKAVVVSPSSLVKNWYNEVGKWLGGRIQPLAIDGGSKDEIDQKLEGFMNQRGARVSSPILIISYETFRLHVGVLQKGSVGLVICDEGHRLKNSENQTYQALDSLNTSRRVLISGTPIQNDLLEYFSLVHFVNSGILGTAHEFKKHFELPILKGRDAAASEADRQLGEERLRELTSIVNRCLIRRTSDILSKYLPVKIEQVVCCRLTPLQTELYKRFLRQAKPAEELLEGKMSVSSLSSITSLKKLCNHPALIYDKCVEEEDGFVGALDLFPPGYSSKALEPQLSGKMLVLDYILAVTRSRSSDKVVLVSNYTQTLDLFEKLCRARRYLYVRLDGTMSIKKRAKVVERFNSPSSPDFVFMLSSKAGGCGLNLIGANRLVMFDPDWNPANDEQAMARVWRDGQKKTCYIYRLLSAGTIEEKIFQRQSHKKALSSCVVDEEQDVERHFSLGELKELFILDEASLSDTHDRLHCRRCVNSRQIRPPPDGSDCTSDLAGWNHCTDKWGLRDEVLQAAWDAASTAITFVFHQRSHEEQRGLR
Cneo AK release: Cryptococcus neoformans lysis via adenylate kinase release; AID 651654; C. neoformans lysis, adenylate kinase release luminescence, 4 h; normalised: neutral wells 0, clomiphene wells 100; lysis activity, % at 15 µM; hit rate 0.2% among 360,000;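 active = mean lysis activity across replicates of at least 80%, whatever share of replicates individually reach that level; inactive = mean lysis activity below 80%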
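Signal: Adenylate kinase release luminescence | Assay system: Log-phase Cryptococcus neoformans yeast cells | Input: Cells at 5 × 10^6 per mL | Buffer or medium: Fresh YPD growth medium | Compound: Single dose | Schedule: Static 4 h at 37 °C with compound, 1 h detection | Controls: Clomiphene | Read-out: Luminescence rise reflecting yeast cell lysis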
PglD DTNB: inhibitors of Campylobacter jejuni PglD acetyltransferase | purified PglD enzyme, DTNB colorimetric CoA detection | hit rate 0.098% among 360,000 | AID 602405 | inhibition, % at 12.5 µM; in the data active = inhibition above about 16%, passing the limit was not always enough
RAD52 anneal inh: RAD52 (human) annealing inhibition; P43351; recombinant RAD52 DNA annealing, FRET fluorescence; inhibition, % at 18.7 µM; hit rate 0.46% among 360,000;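 active = every replicate showing at least 50% inhibition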
Of the large screens only hits and unclear results are named; the others gave an inactive call. Only some compounds are listed: those with a hit (about 1.9% of all), similar ones and a draw of the others.

CCOc1ccc(NC(=O)C(CC)n2nc(C)c3c(C)n(-c4ccccc4)nc3c2=O)cc1 (configuration not stated)	rRNA inh HTS -23
Cc1noc(C)c1S(=O)(=O)Nc1ccc2c(c1)C(=O)N([C@@H](C)CO)C[C@H](C)[C@@H](CN(C)S(=O)(=O)c1ccc(F)cc1)OCCCC[C@@H](C)O2	none (no result: RAD54 inh, Cneo AK release, PglD DTNB, RAD52 anneal inh)
CSc1ccc(NC(=O)Nc2cccn(Cc3ccccc3)c2=O)cc1	rRNA inh HTS -29.5 (no result: RAD54 inh, Cneo AK release, PglD DTNB)
Cc1c(CCOC(=O)c2ccccc2)sc[n+]1CC(=O)c1ccc(Br)cc1	rRNA inh HTS -47.9
O=C1c2ccccc2C(=O)N1Cc1cnc(N2CCN(c3ccccc3)CC2)s1	rRNA inh HTS -28 (no result: RAD54 inh, Cneo AK release, PglD DTNB)
CCCC1=NN2C(=N)/C(=C\c3cc(C)n(Cc4ccccc4)c3C)C(=O)N=C2S1	none
CC(C)CC#Cc1ccc2c(c1)O[C@@H](CN(C)S(=O)(=O)c1cccc(F)c1)[C@H](C)CN([C@@H](C)CO)S2(=O)=O	none
Nc1nc(-c2ccccc2)c(N=Nc2ccc(Cl)cc2)s1	rRNA inh HTS -41.7 (no result: RAD54 inh, Cneo AK release, PglD DTNB)
CCCNC(=O)N1CC2(CN(C(=O)c3cccnc3)C2)c2c([nH]c3cc(OC)ccc23)[C@H]1CO	none (no result: RAD54 inh, Cneo AK release, PglD DTNB, RAD52 anneal inh)
CCc1ccc(C(=O)COC(=O)CNC(=O)c2ccc(Br)o2)cc1	rRNA inh HTS -21.9
Cn1cnc(S(=O)(=O)N[C@H]2CC[C@@H](CC(=O)NCC3CCCCC3)O[C@H]2CO)c1	none
CC(=O)Oc1ccccc1C(=O)C=Cc1cccc([N+](=O)[O-])c1	rRNA inh HTS -45
CCC(CO)Oc1cc(NCc2cccc(Cl)c2)c2ncn(C(C)C)c2c1 (configuration not stated)	rRNA inh HTS -22
NC1=C(Br)C(=O)c2ncccc2C1=O	none (no result: RAD54 inh, Cneo AK release, PglD DTNB)
C[C@@H]1CN(C)C(=O)c2cccc(N(C)C)c2O[C@@H]1CN(C)S(C)(=O)=O	none (no result: RAD54 inh, Cneo AK release, PglD DTNB, RAD52 anneal inh)
COc1ccc(NC(=O)Nc2ccc3c(c2)C(=O)N([C@@H](C)CO)C[C@@H](C)[C@@H](CN(C)Cc2ccncc2)OCCCC[C@H](C)O3)cc1	none
CC1CCCCN1CC(=O)Nc1ccc(Oc2ccccc2)cc1 (configuration not stated)	none (no result: rRNA inh HTS, RAD52 anneal inh)
OCCN(CC#CCn1c2ccccc2c2ccccc21)CCO	rRNA inh HTS -29 (no result: RAD54 inh, Cneo AK release, PglD DTNB)
CCN1CCN(c2cc(C)c3cc(NC(=O)c4ccc(OC)c(OC)c4)ccc3n2)CC1	RAD54 inh 58
CN(C)CCCN(C(=O)c1ccc2c(c1)CCCC2)c1nc2ccc(Cl)cc2s1	none (no result: RAD54 inh, Cneo AK release, PglD DTNB)
CC(C)NC(=O)Nc1ccc2c(c1)C(=O)N([C@H](C)CO)C[C@H](C)[C@@H](CN(C)C(=O)NC(C)C)OCCCC[C@@H](C)O2	none
Cc1ccc(S(=O)(=O)N(CC(=O)NCc2ccco2)C2CCCCC2)cc1	rRNA inh HTS -28
O=C(NCc1ccc(F)cc1)[C@H]1N[C@H]2c3ccc(-c4ccccc4)c(=O)n3C[C@H]2[C@@H]1CO	none
O=C(C[C@@H]1CC[C@H]2[C@@H](COC[C@@H](O)CN2Cc2cccc(F)c2)O1)NCc1ccncc1	none
COc1ccccc1NC(=O)N(C)C[C@@H]1Oc2cc(Br)ccc2S(=O)(=O)N([C@@H](C)CO)C[C@H]1C	none
Cn1cc(/C=N/NC(=O)c2ccccc2O)c2ccccc21	none
C[C@H](CO)N1C[C@H](C)[C@H](CN(C)C(=O)c2ccccn2)Oc2ncc(-c3ccccc3)cc2C1=O	Cneo AK release 81.2
CC(/C=C1\SC(=S)N(C(C(=O)O)c2ccccc2)C1=O)=C\c1ccccc1 (configuration not stated)	rRNA inh HTS -26.6 (no result: RAD54 inh, Cneo AK release, PglD DTNB)
CCCC#Cc1ccc2c(c1)[C@@H]1[C@@H](CCN1C(=O)C1CC1)[C@@H](CO)N2	none (no result: RAD54 inh, Cneo AK release, PglD DTNB, RAD52 anneal inh)
O=C(Nc1ccccc1)N1C[C@H]2[C@@H](c3ccccc31)[C@H](CO)N2C(=O)Cc1ccccn1	none
O=C(CSc1cccc[n+]1[O-])Nc1cccc(Oc2ccccc2)c1	none (no result: RAD54 inh, Cneo AK release, PglD DTNB)
NNc1nc2c(F)cc(F)cc2s1	rRNA inh HTS -24.9
O=C(/C=C/[C@H]1O[C@@H](n2cnc3c(NC(=O)c4ccccc4)ncnc32)[C@H](O)[C@@H]1O)NCc1cccc2ccccc12	rRNA inh HTS -29
COC(=O)COc1ccc(S(=O)(=O)NCCC2=CCCCC2)cc1C	rRNA inh HTS -21.0 (no result: RAD54 inh, Cneo AK release, PglD DTNB)
CN(C)C(=O)c1cccc(-c2cnc3c(NC=O)cc(-c4cccc(F)c4)cn23)c1	none
Cc1ccc(S(=O)(=O)N2CCOCC2)cc1NC(=O)COC(=O)c1cccc(Cl)c1Cl	rRNA inh HTS -32
Cc1ccc(S(=O)(=O)N2CCN(Cc3ccco3)CC2)cc1C	none
CCCC(=O)Nc1ccc2c(c1)C(=O)N(C)C[C@H](OC)[C@@H](C)CN(C(=O)c1cccnc1)[C@H](C)CO2	Cneo AK release 90
Cc1n[nH]c(C)c1S(=O)(=O)N1CCC(C(=O)N2CCn3c2nc2ccccc23)CC1	rRNA inh HTS -22.9
CO[C@H]1CN(C)C(=O)c2ccc(NC(=O)c3ccc(-c4ccccc4)cc3)cc2OC[C@@H](C)NC[C@H]1C	none
CC(=O)Nc1ccc(NC(=O)C2CCN(S(=O)(=O)c3ccc4c(c3)OCCO4)CC2)cc1	none
O=C(CCl)Nc1cccc(Oc2cnccn2)c1	none
O=C(NCc1ccccc1)C(=O)Nc1nc(C23CC4CC(CC(C4)C2)C3)cs1	none
COc1cc(OC)cc(C(=O)NC(=S)N2CCCCCC2)c1	rRNA inh HTS -31.1 (no result: RAD54 inh, Cneo AK release, PglD DTNB)
Cc1noc(C)c1S(=O)(=O)Nc1ccc2c(c1)C(=O)N([C@H](C)CO)C[C@H](C)[C@H](CN(C)S(=O)(=O)c1ccc(F)cc1)OCCCC[C@H](C)O2	none
Cc1nc(N2CCOCC2)nc(Oc2ccccc2)c1[N+](=O)[O-]	rRNA inh HTS -43 (no result: RAD54 inh, Cneo AK release, PglD DTNB)
C[C@@H]1CN([C@@H](C)CO)S(=O)(=O)c2ccc(C#Cc3cccc(F)c3)cc2O[C@@H]1CN(C)C(=O)NC1CCCCC1	none (no result: RAD54 inh, Cneo AK release, PglD DTNB, RAD52 anneal inh)
Cc1cccc(NC(=S)N(Cc2ccc(Br)cc2)Cc2ccc(C(=O)O)cc2)c1	none
C/C(N)=C(/C#N)C(=O)COC(=O)c1ccccc1C(=O)c1ccc(C)cc1	rRNA inh HTS -21 (no result: RAD54 inh, Cneo AK release, PglD DTNB)
Cc1ccc(S(=O)(=O)N2CCOCC2)cc1NC(=O)COC(=O)c1cccnc1Cl	none (no result: RAD54 inh, Cneo AK release, PglD DTNB)
OCCN1CCN(C2Cc3cc(Cl)ccc3Sc3ccc(Cl)cc32)CC1 (configuration not stated) (tested in a mixture with another compound)	none (no result: rRNA inh HTS, RAD52 anneal inh)
CC(=O)Nc1cccc2c1O[C@H](CN(C)C(C)=O)[C@@H](C)CN(C)C2=O	none (no result: RAD54 inh, Cneo AK release, PglD DTNB, RAD52 anneal inh)
COc1cccc(NC(=O)NCCc2ccc(Cl)cc2)c1	rRNA inh HTS -24
Cc1ccc(C(=O)N/C(=C\c2cccs2)C(=O)NC2CCCCC2)cc1	rRNA inh HTS -25
Cn1cc(CCCC(=O)NCc2ccc(F)cc2)c2ccccc21	rRNA inh HTS -37
O=C(O)C[C@H]1CC[C@@H](NC(=O)CCN2CCCCC2)[C@@H](CO)O1	none (no result: RAD54 inh, Cneo AK release, PglD DTNB)
Cc1cc2oc(C(=O)N3CCN(CCc4ccccn4)CC3)c(C)c2cc1C	rRNA inh HTS -28
CN(c1ccccc1)S(=O)(=O)c1cccc(C(=O)OCC(=O)NCc2ccco2)c1	rRNA inh HTS -24.1
